Laboratory results from ChEMBL document CHEMBL4433210, “Synthesis and Evaluation of Bifunctional Aminothiazoles as Antiretrovirals Targeting the HIV-1 Nucleocapsid Protein” (ACS Med Chem Lett, 2019).
Each block holds one compound with its values, some of them ahead of it. Active and inactive are the calls of the source.

How the values were obtained:
[1] = system: Human immunodeficiency virus 1; assay: Selectivity ratio of IC50 for HIV1 11808 harboring protease L10F/K20T/V32I/L33F/I54V/G73S/I84V/L89V/L90M mutant infected in human MT2 cells to IC50 for HIV1 NL4-3 infected in human MT2 cells; assay type: functional
Summary of the method: (§1)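 Fold change is the IC50 against the resistant strain divided by the IC50 against the wild-type NL4–3 reference. Both IC50 values come from the BiCycle assay (MT-2 infection, then TZM-bl readout of progeny virus).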

[2] = system: Human immunodeficiency virus 1; assay: (§2) Antiviral activity against HIV1 12231 harboring non-nucleoside reverse transcriptase 103N/179F/181C mutant infected in human TZM-bl cells infected with supernatants from virus-infected human MT2 cells treated with compound for 72 hrs assessed as reduction in viral replication after 48 hrs by bright Glo-luciferase reporter gene assay; assay type: functional, organism-based; settings: Human immunodeficiency virus 1, 12231
Summary of the method: (§3)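 BiCycle assay: MT-2 cells infected with a drug-resistant HIV-1 strain in the presence of compound dilutions. Virus produced in this first round is then measured by infecting TZM-bl cells. The readout is IC50.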

[3] = Inhibition of synthesized Nucleocapsid protein (11 to 55 residues) assessed as reduction in NC-induced cTAR DNA destabilization pre-treated with cTAR and Nucleocapsid (11-55) for 15 mins followed by compound addition at 10 uM by spectroflurometry relative to control
Summary of the method: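 NC chaperone inhibition assay: fluorescence monitoring of NC-induced destabilization of cTAR DNA labelled with Alexa488 at the 5′ end and Dabcyl quencher at the 3′ end. Compound is tested at 10 μM.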

[4] = system: Human immunodeficiency virus 1; assay: Selectivity ratio of IC50 for HIV1 11845 harboring integrase 140S/148H double mutant mutant infected in human MT2 cells to IC50 for HIV1 NL4-3 infected in human MT2 cells; assay type: functional; summary of the method: as §1
[5] = system: Human immunodeficiency virus 1; assay: Selectivity ratio of IC50 for HIV1 12229 harboring non-nucleoside reverse transcriptase L100I/K103N/H221Y mutant infected in human MT2 cells to IC50 for HIV1 NL4-3 infected in human MT2 cells; assay type: functional; summary of the method: as §1
[6] = system: Human immunodeficiency virus 1; assay: Selectivity ratio of IC50 for HIV1 12465 harboring protease M46I/I54V/Q58E/T74P/V82L/L90M mutant infected in human MT2 cells to IC50 for HIV1 NL4-3 infected in human MT2 cells; assay type: functional; summary of the method: as §1
[7] = system: Human immunodeficiency virus 1; assay: Antiviral activity against wild-type HIV1 NL4-3 infected in human TZM-bl cells treated with compound assessed as reduction in viral replication after 48 hrs by bright Glo-luciferase reporter gene assay based monocycle assay; settings: Human immunodeficiency virus 1, NL4-3
[8] = Cytotoxicity against human PBMC cells assessed as reduction in cell viability after 7 days by MTS assay; assay type: cell-based; settings: read-out: TD50
Summary of the method: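 Cytotoxicity in peripheral blood mononuclear cells by MTS assay, giving TD50. Only compounds that met the BiCycle IC50 ≤ 5 μM criterion and were positive in the NC inhibition assay were tested.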

[9] = system: Human immunodeficiency virus 1; assay: as §2, with “7401” for “12231”, “nucleoside” for “non-nucleoside”, “M41L/E44D/D67N/T69D/M184V/L210W/T215Y” for “103N/179F/181C”; assay type: functional, organism-based; settings: Human immunodeficiency virus 1, 7401; summary of the method: as §3
[10] = Selectivity index, ratio of TD50 for cytotoxicity aginst human PBMC cells to IC50 for antiviral activity against wild type HIV1 NL4-3 infected in human TZM-bl cells assessed as reduction in viral replication after 48 hrs by bright Glo-luciferase reporter gene assay based BiCycle assay; assay type: toxicity, cell-based; settings: read-out: Selectivity Index
Summary of the method: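 SI calculated as TD50 from the PBMC MTS assay divided by IC50 from the BiCycle antiviral assay (MT-2 infection followed by TZM-bl read-out).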

[11] = system: Human immunodeficiency virus 1; assay: as §2, with “11808” for “12231”, “protease L10F/K20T/V32I/L33F/I54V/G73S/I84V/L89V/L90M” for “non-nucleoside reverse transcriptase 103N/179F/181C”; assay type: functional, organism-based; settings: Human immunodeficiency virus 1, 11808; summary of the method: as §3
[12] = system: Human immunodeficiency virus 1; assay: as §2, with “7400” for “12231”, “nucleoside” for “non-nucleoside”, “M41L/D67N/M184V/L210W/T215Y” for “103N/179F/181C”; assay type: functional, organism-based; settings: Human immunodeficiency virus 1, 7400; summary of the method: as §3
[13] = system: Human immunodeficiency virus 1; assay: Selectivity ratio of IC50 for HIV1 12231 harboring non-nucleoside reverse transcriptase 103N/179F/181C mutant infected in human MT2 cells to IC50 for HIV1 NL4-3 infected in human MT2 cells; assay type: functional; summary of the method: as §1
[14] = system: Human immunodeficiency virus 1; assay: as §2, with “11845” for “12231”, “integrase 140S/148H double” for “non-nucleoside reverse transcriptase 103N/179F/181C”; assay type: functional, organism-based; settings: Human immunodeficiency virus 1, 11845; summary of the method: as §3
[15] = system: Human immunodeficiency virus 1; assay: as §2, with “12229” for “12231”, “L100I/K103N/H221Y” for “103N/179F/181C”; assay type: functional, organism-based; settings: Human immunodeficiency virus 1, 12229; summary of the method: as §3
[16] = system: Human immunodeficiency virus 1; assay: Selectivity ratio of IC50 for HIV1 7401 harboring nucleoside reverse transcriptase M41L/E44D/D67N/T69D/M184V/L210W/T215Y mutant infected in human MT2 cells to IC50 for HIV1 NL4-3 infected in human MT2 cells; assay type: functional; summary of the method: as §1
[17] = system: Human immunodeficiency virus 1; assay: Antiviral activity against wild type HIV1 NL4-3 infected in human TZM-bl cells assessed as reduction in viral replication after 48 hrs by bright Glo-luciferase reporter gene assay based BiCycle assay; assay type: functional, organism-based; settings: Human immunodeficiency virus 1, NL4-3, TZM-bl
Summary of the method: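 BiCycle format: MT-2 cells infected with wild-type NL4-3 in the presence of compound dilutions. Virus produced in this first round was then quantified by infecting TZM-bl cells. IC50 was derived from the dose-response data.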

[18] = system: Human immunodeficiency virus 1; assay: Selectivity ratio of IC50 for HIV1 7400 harboring nucleoside reverse transcriptase M41L/D67N/M184V/L210W/T215Y mutant infected in human MT2 cells to IC50 for HIV1 NL4-3 infected in human MT2 cells; assay type: functional; summary of the method: as §1
[19] = system: Human immunodeficiency virus 1; assay: as §2, with “12465” for “12231”, “protease M46I/I54V/Q58E/T74P/V82L/L90M” for “non-nucleoside reverse transcriptase 103N/179F/181C”; assay type: functional, organism-based; settings: Human immunodeficiency virus 1, 12465; summary of the method: as §3
[20] = system: Human immunodeficiency virus 1; assay: Antiviral activity against wild-type HIV1 NL4-3 infected infected in human MT2 cells assessed as reduction in HIV1 intracellular genomic RNA level at 1 uM and measured after 30 hrs post infection by TaqMan probe based RT-PCR analysis; assay type: functional, organism-based
Summary of the method: (§4)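 MT-2 cells were infected with NL4-3 at MOI 0.1 and incubated with test or reference agents at 20, 5 or 1 μM. Real-time PCR measured integrated HIV-1 DNA and intracellular and extracellular genomic HIV-1 RNA at 30 h post-infection. Levels are expressed as a percentage of the no-drug control culture.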

[21] = system: Human immunodeficiency virus 1; assay: Antiviral activity against wild-type HIV1 NL4-3 infected infected in human MT2 cells assessed as reduction in HIV1 extracellular genomic RNA level at 1 uM and measured after 30 hrs post infection by TaqMan probe based RT-PCR analysis; assay type: functional, organism-based; summary of the method: as §4
[22] = system: Human immunodeficiency virus 1; assay: Antiviral activity against wild-type HIV1 NL4-3 infected infected in human MT2 cells assessed as reduction in HIV1 integrated DNA at 1 uM and measured after 30 hrs post infection by Alu-LTR PCR protocol based method; assay type: functional, organism-based; summary of the method: as §4

Compound: Nc1nc(-c2ccc(OCc3cccc(C(=O)NCCNC(=O)c4ccc(COc5ccccc5-c5csc(N)n5)cc4)c3)cc2)cs1.O=C(O)C(F)(F)F.O=C(O)C(F)(F)F
- Ratio IC50 [1]: 1.3
- IC50 [2]: 0.8 µM
- inhibition [3]: 24%
- Ratio IC50 [4]: 0.8
- Ratio IC50 [5]: 1.7
- Ratio IC50 [6]: 0.9
- IC50 [7]: 5 µM
- CC50 at 168 h [8]: 30 µM
- IC50 [9]: 1200 nM
- selectivity ratio at 48 h [10]: 23
- IC50 [11]: 2100 nM
- IC50 [12]: 800 nM
- Ratio IC50 [13]: 0.6
- IC50 [14]: 1000 nM
- IC50 [15]: 2200 nM
- Ratio IC50 [16]: 0.9
- IC50 [17]: 1.3 µM
- Ratio IC50 [18]: 0.6
- IC50 [19]: 1200 nM

Compound: Nc1nc(CCNC(=O)c2ccc(COc3ccccc3-c3csc(N)n3)cc2)cs1
- inhibition [3]: 16%
- IC50 [7]: > 50 µM
- IC50 [17]: 36 µM

Compound: Nc1nc(-c2ccc(OCc3cccc(C(=O)NCCCCNC(=O)c4ccc(COc5ccccc5-c5csc(N)n5)cc4)c3)cc2)cs1
- inhibition [3]: 19%
- IC50 [7]: 16 µM
- CC50 at 168 h [8]: > 100 µM
- selectivity ratio at 48 h [10]: > 20
- IC50 [17]: 5 µM

- IC50 [7]: > 100 µM
- IC50 [17]: > 100 µM
Compound: Nc1nc(CC(=O)NCCNC(=O)c2ccc(COc3ccccc3-c3csc(N)n3)cc2)cs1

Compound: Nc1nc(-c2ccc(OCc3cccc(C(=O)NCCNC(=O)c4ccc(COc5cccc6sc(N)nc56)cc4)c3)cc2)cs1
- inhibition [3]: 17%
- IC50 [7]: > 50 µM
- IC50 [17]: 37 µM

Compound: Nc1nc(-c2ccc(OCc3cccc(C(=O)NCCNC(=O)c4ccc(COc5ccc(F)cc5-c5csc(N)n5)cc4)c3)cc2)cs1.O=C(O)C(F)(F)F.O=C(O)C(F)(F)F
- Ratio IC50 [1]: 0.7
- IC50 [2]: 4 µM
- inhibition [3]: 16%
- Ratio IC50 [4]: 2.7
- Ratio IC50 [5]: 0.8
- Ratio IC50 [6]: 1.8
- IC50 [7]: > 50 µM
- CC50 at 168 h [8]: > 50 µM
- IC50 [9]: 600 nM
- selectivity ratio at 48 h [10]: > 45
- IC50 [11]: 800 nM
- IC50 [12]: 1100 nM
- Ratio IC50 [13]: 3.6
- IC50 [14]: 3000 nM
- IC50 [15]: 900 nM
- Ratio IC50 [16]: 0.5
- IC50 [17]: 1.1 µM
- Ratio IC50 [18]: 1
- IC50 [19]: 2000 nM

Compound: Nc1nc(-c2ccc(C(=O)NCCCNC(=O)c3ccc(COc4ccccc4-c4csc(N)n4)cc3)cc2)cs1
- inhibition [3]: 15%
- IC50 [7]: 12 µM
- IC50 [17]: 15 µM

Compound: Nc1nc(-c2ccc(OCc3cccc(C(=O)NCCNC(=O)c4ccc(COc5ccccc5-c5coc(N)n5)cc4)c3)cc2)co1
- inhibition [3]: 21%
- IC50 [7]: > 50 µM
- IC50 [17]: 6.2 µM

- IC50 [7]: > 100 µM
- IC50 [17]: > 100 µM
Compound: Nc1ccc(NCCNS(=O)(=O)c2ccc(COc3ccccc3-c3csc(N)n3)cc2)nc1

Compound: Nc1nc(-c2ccc(OCc3cccc(C(=O)NCCCNC(=O)c4ccc(COc5ccccc5-c5csc(N)n5)cc4)c3)cc2)cs1
- inhibition [3]: 16%
- IC50 [7]: > 50 µM
- IC50 [17]: 12 µM

Compound: Nc1nc(-c2ccccc2OCc2ccc(C(=O)NCCCNc3ccc([N+](=O)[O-])cn3)cc2)cs1
- inhibition [3]: 21%
- IC50 [7]: 28 µM
- IC50 [17]: 12 µM

Compound: Nc1nc(-c2ccc(C(=O)NCCNC(=O)c3ccc(COc4ccccc4-c4csc(N)n4)cc3)cc2)cs1
- inhibition [3]: inactive
- IC50 [7]: 30 µM
- IC50 [17]: 5 µM

Compound: Cc1cc(/C=C/C#N)cc(C)c1Nc1ccnc(Nc2ccc(C#N)cc2)n1
- Activity [20]: Active
- Activity [21]: Active

Compound: Nc1ccc(NCCNC(=O)c2ccc(COc3ccccc3-c3csc(N)n3)cc2)nc1.O=C(O)C(F)(F)F.O=C(O)C(F)(F)F.O=C(O)C(F)(F)F
- Ratio IC50 [1]: 0.8
- IC50 [2]: 5 µM
- inhibition [3]: 15%
- Ratio IC50 [4]: 0.6
- Ratio IC50 [5]: 3.1
- Ratio IC50 [6]: 1.6
- IC50 [7]: > 50 µM
- CC50 at 168 h [8]: 45 µM
- IC50 [9]: 2700 nM
- selectivity ratio at 48 h [10]: 12
- IC50 [11]: 3000 nM
- IC50 [12]: 1500 nM
- Ratio IC50 [13]: 1.3
- IC50 [14]: 2300 nM
- IC50 [15]: 12000 nM
- Ratio IC50 [16]: 0.7
- IC50 [17]: 3.8 µM
- Ratio IC50 [18]: 0.4
- IC50 [19]: 6000 nM

Compound: Cc1nnc(C(=O)NC(C)(C)c2nc(C(=O)NCc3ccc(F)cc3)c(O)c(=O)n2C)o1
- Activity [22]: Active

- IC50 [7]: > 100 µM
- IC50 [17]: > 100 µM
Compound: Nc1nc(-c2ccccc2OCc2ccc(C(=O)NCCN3CCOCC3)cc2)cs1

Compound: Nc1nc(CCc2nc(-c3ccc(COc4ccccc4-c4csc(N)n4)cc3)no2)cs1
- inhibition [3]: inactive
- IC50 [7]: 35 µM
- IC50 [17]: 6 µM

Compound: Nc1nc(-c2ccc(OCc3cccc(C(=O)N4CCN(C(=O)c5ccc(COc6ccccc6-c6csc(N)n6)cc5)CC4)c3)cc2)cs1
- inhibition [3]: 15%
- IC50 [7]: > 50 µM
- IC50 [17]: 28 µM
